Results reported in ChEMBL document CHEMBL4052710 (Bioorg Med Chem Lett, 2017).
Calls of active or inactive are those of the source. No cut-off for these calls is given here.

Experiments:
NCI-H460 [1] = test: Growth inhibition of human H460 cells incubated for 72 hrs by CCK8 assay; format: functional, cell-based; details: NCI-H460, 72 h
MCF7 = test: Growth inhibition of human MCF7 cells incubated for 72 hrs by CCK8 assay; format: functional, cell-based; details: MCF7, 72 h
T47D [2] = test: Growth inhibition of human T47D cells incubated for 72 hrs by CCK8 assay; format: functional, cell-based
A549 [3] = test: Growth inhibition of human A549 cells incubated for 72 hrs by CCK8 assay; format: functional, cell-based; details: A549, 72 h
NCI-H1299 [4] = test: Growth inhibition of human H1299 cells incubated for 72 hrs by CCK8 assay; format: functional, cell-based; details: NCI-H1299, 72 h
OVCAR-5 [5] = test: Growth inhibition of human OVCAR5 cells incubated for 72 hrs at 1 uM by CCK8 assay; format: functional; details: OVCAR-5, 72 h, read-out: GI
Outline: (§1)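 CCK8 viability assay on a panel of human cancer cell lines, with an initial screen at fixed concentrations of 1 µM and 10 µM.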

NCI-H460 [6] = test: Growth inhibition of human H460 cells incubated for 72 hrs at 10 uM by CCK8 assay; format: functional; details: NCI-H460, 72 h, read-out: GI; outline: as §1
A549 [7] = test: Growth inhibition of human A549 cells incubated for 72 hrs at 1 uM by CCK8 assay; format: functional; details: A549, 72 h, read-out: GI; outline: as §1
A549 [8] = test: Growth inhibition of human A549 cells incubated for 72 hrs at 10 uM by CCK8 assay; format: functional; details: A549, 72 h, read-out: GI; outline: as §1
NCI-H1299 [9] = test: Growth inhibition of human H1299 cells incubated for 72 hrs at 1 uM by CCK8 assay; format: functional; details: NCI-H1299, 72 h, read-out: GI; outline: as §1
[10] = biological target: Vascular endothelial growth factor receptor 2 (Homo sapiens, UniProt P35968); test: Inhibition of human VEGFR2 at 1 uM by enzymatic radiometric assay
T47D [11] = test: Growth inhibition of human T47D cells incubated for 72 hrs at 10 uM by CCK8 assay; format: functional; details: read-out: GI; outline: as §1
T47D [12] = test: Growth inhibition of human T47D cells incubated for 72 hrs at 1 uM by CCK8 assay; format: functional; details: read-out: GI; outline: as §1
SiHa [13] = test: Growth inhibition of human SiHa cells incubated for 72 hrs at 10 uM by CCK8 assay; format: functional; details: read-out: GI; outline: as §1
NCI-H460 [14] = test: Growth inhibition of human H460 cells incubated for 72 hrs at 1 uM by CCK8 assay; format: functional; details: NCI-H460, 72 h, read-out: GI; outline: as §1
OVCAR-5 [15] = test: Growth inhibition of human OVCAR5 cells incubated for 72 hrs at 10 uM by CCK8 assay; format: functional; details: OVCAR-5, 72 h, read-out: GI; outline: as §1
HeLa [16] = test: Growth inhibition of human HeLa cells incubated for 72 hrs at 1 uM by CCK8 assay; format: functional; details: read-out: GI; outline: as §1
HeLa [17] = test: Growth inhibition of human HeLa cells incubated for 72 hrs at 10 uM by CCK8 assay; format: functional; details: read-out: GI; outline: as §1
NCI-H1299 [18] = test: Growth inhibition of human H1299 cells incubated for 72 hrs at 10 uM by CCK8 assay; format: functional; details: NCI-H1299, 72 h, read-out: GI; outline: as §1
SiHa [19] = test: Growth inhibition of human SiHa cells incubated for 72 hrs at 1 uM by CCK8 assay; format: functional; details: read-out: GI; outline: as §1
[20] = biological target: CDK4/Cyclin D3 (Homo sapiens) (UniProt P11802+P30281); test: Inhibition of human CDK4/CyclinD3 at 1 uM by enzymatic radiometric assay; format: protein-complex assay
Outline: (§2)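 Kinase panel run through the Eurofins KinaseProfiler, with compound at a fixed 1 µM. Values are means of two independent experiments.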

[21] = biological target: CDK2/Cyclin A2 (Homo sapiens) (UniProt P24941+P20248); test: Inhibition of human CDK2/CyclinA at 1 uM by enzymatic radiometric assay; format: protein-complex assay; outline: as §2
[22] = biological target: T1, Cyclin-dependent kinase 5/CDK5 activator 1 (Homo sapiens) (UniProt Q00535+Q15078); test: Inhibition of human CDK5/p25 at 1 uM by enzymatic radiometric assay; format: protein-complex assay
[23] = biological target: CDK12/Cyclin K (Homo sapiens) (UniProt O75909+Q9NYV4); test: Inhibition of human CDK12/CyclinK at 1 uM by enzymatic radiometric assay; format: protein-complex assay; outline: as §2
[24] = biological target: Cyclin-dependent kinase 2/cyclin E1 (Homo sapiens) (UniProt P24864+P24941); test: Inhibition of human CDK2/CyclinE at 1 uM by enzymatic radiometric assay; format: protein-complex assay; outline: as §2
[25] = biological target: CDK9/cyclin T1 (Homo sapiens) (UniProt O60563+P50750); test: Inhibition of human CDK9/CyclinT1 at 1 uM by enzymatic radiometric assay; format: protein-complex assay
[26] = biological target: T1, Cyclin-dependent kinase 5/CDK5 activator 1 (Homo sapiens); test: Inhibition of human CDK5/p35 at 1 uM by enzymatic radiometric assay; format: protein-complex assay
[27] = biological target: CDK6/cyclin D3 (Homo sapiens) (UniProt P30281+Q00534); test: Inhibition of human CDK6/CyclinD3 at 1 uM by enzymatic radiometric assay; format: protein-complex assay
[28] = biological target: CDK3/Cyclin E (Homo sapiens) (UniProt P24864+Q00526); test: Inhibition of human CDK3/CyclinE at 1 uM by enzymatic radiometric assay; format: protein-complex assay; outline: as §2
[29] = biological target: Cyclin-dependent kinase 1/cyclin B1 (Homo sapiens) (UniProt P06493+P14635); test: Inhibition of human CDK1/CyclinB at 1 uM by enzymatic radiometric assay; format: protein-complex assay; outline: as §2
[30] = biological target: CDK18/Cyclin Y (Homo sapiens) (UniProt Q07002+Q8ND76); test: Inhibition of human CDK18/CyclinY at 1 uM by enzymatic radiometric assay; format: protein-complex assay; outline: as §2
[31] = biological target: CDK7/Cyclin H/MNAT1 (Homo sapiens) (UniProt P51946+P50613+P51948); test: Inhibition of human CDK7/CyclinH/MAT1 at 1 uM by enzymatic radiometric assay; format: protein-complex assay
T47D [32] = test: Induction of apoptosis in human T47D cells assessed as early apoptotic cells level at 5 uM incubated for 48 hrs by annexin V-FITC and propidium iodide staining based flow cytometry (reference value: 0.75%); format: functional
T47D [33] = test: Induction of apoptosis in human T47D cells assessed as viable cells level at 5 uM incubated for 48 hrs by annexin V-FITC and propidium iodide staining based flow cytometry (reference value: 96%); format: functional
T47D [34] = test: Induction of cell cycle arrest in human T47D cells assessed as increase in G0/G1 phase accumulation incubated for 24 hrs by flow cytometry; format: functional, cell-based
T47D [35] = test: Induction of apoptosis in human T47D cells assessed as late apoptotic cells level at 5 uM incubated for 48 hrs by annexin V-FITC and propidium iodide staining based flow cytometry (reference value: 0.48%); format: functional
T47D [36] = test: Induction of apoptosis in human T47D cells assessed as necrotic cells level at 5 uM incubated for 48 hrs by annexin V-FITC and propidium iodide staining based flow cytometry (reference value: 2.79%); format: functional

Vascular endothelial growth factor receptor 2, sequence (P35968 whole entry): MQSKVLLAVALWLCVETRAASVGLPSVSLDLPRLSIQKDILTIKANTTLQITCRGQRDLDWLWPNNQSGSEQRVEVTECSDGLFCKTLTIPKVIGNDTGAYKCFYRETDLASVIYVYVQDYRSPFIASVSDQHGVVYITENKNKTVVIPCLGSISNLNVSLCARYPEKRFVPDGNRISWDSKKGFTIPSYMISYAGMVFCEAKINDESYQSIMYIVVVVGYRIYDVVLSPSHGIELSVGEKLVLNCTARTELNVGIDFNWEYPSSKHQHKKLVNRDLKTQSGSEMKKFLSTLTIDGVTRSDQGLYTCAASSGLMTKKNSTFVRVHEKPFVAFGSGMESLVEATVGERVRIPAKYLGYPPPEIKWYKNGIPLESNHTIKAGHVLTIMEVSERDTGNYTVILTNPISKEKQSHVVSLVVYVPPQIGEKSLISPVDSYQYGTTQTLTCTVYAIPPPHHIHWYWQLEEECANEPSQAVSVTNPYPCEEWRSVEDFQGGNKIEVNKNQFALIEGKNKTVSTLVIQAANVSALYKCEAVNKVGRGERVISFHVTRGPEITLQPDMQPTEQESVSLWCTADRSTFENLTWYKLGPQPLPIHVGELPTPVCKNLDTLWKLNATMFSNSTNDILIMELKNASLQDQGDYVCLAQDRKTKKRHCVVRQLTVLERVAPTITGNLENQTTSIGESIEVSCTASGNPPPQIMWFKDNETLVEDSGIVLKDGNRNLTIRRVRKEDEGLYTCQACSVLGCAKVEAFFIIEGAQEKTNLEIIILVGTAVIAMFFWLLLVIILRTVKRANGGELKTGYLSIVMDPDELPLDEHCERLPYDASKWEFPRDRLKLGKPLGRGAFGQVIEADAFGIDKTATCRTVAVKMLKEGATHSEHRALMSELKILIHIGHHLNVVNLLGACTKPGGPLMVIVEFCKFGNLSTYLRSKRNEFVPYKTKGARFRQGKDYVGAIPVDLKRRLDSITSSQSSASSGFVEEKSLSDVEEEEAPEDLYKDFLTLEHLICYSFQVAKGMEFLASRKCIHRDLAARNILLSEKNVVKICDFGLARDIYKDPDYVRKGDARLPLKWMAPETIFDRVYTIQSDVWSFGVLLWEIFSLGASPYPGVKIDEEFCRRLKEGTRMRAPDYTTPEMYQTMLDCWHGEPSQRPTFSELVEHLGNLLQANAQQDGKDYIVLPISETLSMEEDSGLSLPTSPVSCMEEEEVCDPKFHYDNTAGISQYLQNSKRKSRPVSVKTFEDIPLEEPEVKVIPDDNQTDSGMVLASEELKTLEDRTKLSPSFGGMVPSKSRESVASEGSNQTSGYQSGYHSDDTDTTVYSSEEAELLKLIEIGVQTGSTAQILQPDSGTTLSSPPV
T1 sequence (Q00535 whole entry): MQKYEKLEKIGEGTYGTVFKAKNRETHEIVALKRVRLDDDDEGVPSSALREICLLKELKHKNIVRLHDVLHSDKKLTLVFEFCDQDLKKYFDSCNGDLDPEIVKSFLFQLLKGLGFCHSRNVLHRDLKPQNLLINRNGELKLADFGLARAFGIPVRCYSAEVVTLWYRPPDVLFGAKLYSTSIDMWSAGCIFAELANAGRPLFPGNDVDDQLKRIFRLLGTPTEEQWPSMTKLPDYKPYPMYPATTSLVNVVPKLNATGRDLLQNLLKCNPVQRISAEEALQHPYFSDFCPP
T1 sequence (Q15078 99-307 partner limits assumed): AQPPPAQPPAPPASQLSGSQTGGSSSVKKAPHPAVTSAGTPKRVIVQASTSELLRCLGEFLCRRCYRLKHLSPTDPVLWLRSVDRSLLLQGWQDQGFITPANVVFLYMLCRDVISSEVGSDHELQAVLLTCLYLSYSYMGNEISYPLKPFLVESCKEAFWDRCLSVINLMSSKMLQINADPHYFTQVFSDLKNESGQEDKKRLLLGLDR
Cyclin-dependent kinase 1/cyclin B1 (Homo sapiens), sequence (P06493 whole entry, looked up): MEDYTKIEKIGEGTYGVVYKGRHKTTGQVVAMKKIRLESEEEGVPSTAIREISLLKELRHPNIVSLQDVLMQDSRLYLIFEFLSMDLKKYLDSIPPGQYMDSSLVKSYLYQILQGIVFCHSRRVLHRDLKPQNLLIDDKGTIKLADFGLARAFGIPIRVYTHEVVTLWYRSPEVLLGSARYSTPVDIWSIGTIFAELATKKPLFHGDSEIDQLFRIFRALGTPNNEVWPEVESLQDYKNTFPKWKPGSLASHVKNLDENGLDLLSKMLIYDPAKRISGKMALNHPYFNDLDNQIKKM
Cyclin-dependent kinase 1/cyclin B1 (Homo sapiens), sequence (P14635 whole entry, looked up): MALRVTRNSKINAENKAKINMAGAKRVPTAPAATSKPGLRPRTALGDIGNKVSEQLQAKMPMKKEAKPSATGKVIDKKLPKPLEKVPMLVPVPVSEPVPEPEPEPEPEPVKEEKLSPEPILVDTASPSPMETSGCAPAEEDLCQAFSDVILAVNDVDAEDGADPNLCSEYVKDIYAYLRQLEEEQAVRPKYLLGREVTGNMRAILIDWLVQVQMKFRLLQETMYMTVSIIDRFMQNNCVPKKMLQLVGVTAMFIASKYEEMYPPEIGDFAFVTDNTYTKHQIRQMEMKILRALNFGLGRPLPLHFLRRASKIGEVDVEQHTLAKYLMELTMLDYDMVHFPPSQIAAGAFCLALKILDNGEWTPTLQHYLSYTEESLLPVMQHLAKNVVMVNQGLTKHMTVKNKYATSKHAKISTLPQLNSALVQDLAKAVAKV
CDK3/Cyclin E (Homo sapiens), sequence (P24864 whole entry, looked up): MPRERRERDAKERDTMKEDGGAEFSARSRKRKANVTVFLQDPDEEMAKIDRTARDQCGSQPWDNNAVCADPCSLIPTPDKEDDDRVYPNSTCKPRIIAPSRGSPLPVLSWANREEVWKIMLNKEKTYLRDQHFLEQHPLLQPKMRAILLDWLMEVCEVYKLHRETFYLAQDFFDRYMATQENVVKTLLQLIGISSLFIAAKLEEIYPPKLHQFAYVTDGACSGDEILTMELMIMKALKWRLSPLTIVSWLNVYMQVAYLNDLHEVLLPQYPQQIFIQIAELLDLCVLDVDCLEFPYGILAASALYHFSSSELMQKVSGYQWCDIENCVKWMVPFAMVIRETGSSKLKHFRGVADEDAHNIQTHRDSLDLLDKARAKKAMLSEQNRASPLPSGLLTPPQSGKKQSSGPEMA
CDK3/Cyclin E (Homo sapiens), sequence (Q00526 whole entry, looked up): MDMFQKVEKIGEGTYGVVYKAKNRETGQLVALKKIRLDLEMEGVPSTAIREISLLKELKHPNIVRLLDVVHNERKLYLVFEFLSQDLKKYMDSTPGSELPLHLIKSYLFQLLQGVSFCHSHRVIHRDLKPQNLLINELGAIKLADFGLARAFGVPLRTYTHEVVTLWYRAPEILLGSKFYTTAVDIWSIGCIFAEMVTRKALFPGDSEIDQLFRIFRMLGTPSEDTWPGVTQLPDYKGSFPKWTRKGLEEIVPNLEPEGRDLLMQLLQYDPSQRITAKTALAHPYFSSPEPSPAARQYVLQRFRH

| Structure (SMILES) | IC50 (NCI-H460 [1]) [µM] | IC50 (MCF7) [µM] | IC50 (A549 [3]) [µM] | IC50 (NCI-H1299 [4]) [µM] | inhibition [10] [%] | inhibition [20] [%] | inhibition of growth at 1 µM (OVCAR-5 [5]) [%] | inhibition of growth at 10 µM (NCI-H460 [6]) [%] | inhibition of growth at 1 µM (A549 [7]) [%] | inhibition of growth at 10 µM (A549 [8]) [%] | inhibition of growth at 1 µM (NCI-H1299 [9]) [%] | inhibition of growth at 10 µM (T47D [11]) [%] | inhibition of growth at 1 µM (T47D [12]) [%] | inhibition of growth at 10 µM (SiHa [13]) [%] | inhibition of growth at 1 µM (NCI-H460 [14]) [%] | inhibition of growth at 10 µM (OVCAR-5 [15]) [%] | inhibition of growth at 1 µM (HeLa [16]) [%] | inhibition of growth at 10 µM (HeLa [17]) [%] | inhibition of growth at 10 µM (NCI-H1299 [18]) [%] | inhibition of growth at 1 µM (SiHa [19]) [%] | further results |
| --- | --- | --- | --- | --- | --- | --- | --- | --- | --- | --- | --- | --- | --- | --- | --- | --- | --- | --- | --- | --- | --- |
| COc1cc2nccc(Oc3ccc(NC(=O)C4(C(=O)Nc5ccc(F)cc5)CC4)cc3)c2cc1OC [CABOZANTINIB] | 5.67 | 2.89 | 4.45 | 1.92 | – | – | – | – | – | – | – | – | – | – | – | – | – | – | – | – | IC50 (T47D [2]): 4.45 µM |
| CN(C)C(=O)c1cc2cnc(Nc3ccc(N4CCNCC4)cn3)nc2n1C1CCCC1 [RIBOCICLIB] | > 10 | > 10 | > 10 | 7.64 | – | – | – | – | – | – | – | – | – | – | – | – | – | – | – | – | Activity (T47D [32]): 0.34%; Activity (T47D [33]): 94.8%; Activity (T47D [34]): Active; Activity (T47D [35]): 2.91%; Activity (T47D [36]): 1.94% |
| Nc1ccc(NC(=O)C2(C(=O)Nc3ccc(F)cc3)CC2)cc1F | – | – | – | – | – | – | 6.7 | 62.9 | 16.3 | 14.6 | 46.2 | 30.4 | 5.6 | 36 | 26.7 | 9.7 | 14 | 71.8 | 59.2 | 21.7 | – |

More lines, main results first:

| IC50 (NCI-H460 [1]) [µM] | IC50 (MCF7) [µM] | IC50 (A549 [3]) [µM] | IC50 (NCI-H1299 [4]) [µM] | inhibition [10] [%] | inhibition [20] [%] | Structure (SMILES) | inhibition of growth at 1 µM (OVCAR-5 [5]) [%] | inhibition of growth at 10 µM (NCI-H460 [6]) [%] | inhibition of growth at 1 µM (A549 [7]) [%] | inhibition of growth at 10 µM (A549 [8]) [%] | inhibition of growth at 1 µM (NCI-H1299 [9]) [%] | inhibition of growth at 10 µM (T47D [11]) [%] | inhibition of growth at 1 µM (T47D [12]) [%] | inhibition of growth at 10 µM (SiHa [13]) [%] | inhibition of growth at 1 µM (NCI-H460 [14]) [%] | inhibition of growth at 10 µM (OVCAR-5 [15]) [%] | inhibition of growth at 1 µM (HeLa [16]) [%] | inhibition of growth at 10 µM (HeLa [17]) [%] | inhibition of growth at 10 µM (NCI-H1299 [18]) [%] | inhibition of growth at 1 µM (SiHa [19]) [%] | further results |
| --- | --- | --- | --- | --- | --- | --- | --- | --- | --- | --- | --- | --- | --- | --- | --- | --- | --- | --- | --- | --- | --- |
| – | – | – | – | 4 | 24 | CN(C)C(=O)c1cc2cnc(Nc3ccc(NC(=O)C4(C(=O)Nc5ccc(Cl)c(C(F)(F)F)c5)CC4)cc3)nc2n1C1CCCC1 | -2.4 | 91.9 | 1.1 | 88.1 | 39.5 | 55.8 | 6.9 | 61.1 | 2.1 | 48 | 16.5 | 55.6 | 90.4 | -11.2 | – |
| – | – | – | – | 36 | 95 | CN(C)C(=O)c1cc2cnc(Nc3ccc(NC(=O)C4(C(=O)Nc5ccc(O)cc5)CC4)cc3)nc2n1C1CCCC1 | 80.7 | 104 | 93.6 | 94.4 | 87.4 | 95.8 | 91.5 | 94.3 | 90.4 | 90.9 | 62.3 | 99.9 | 89.7 | 69.5 | inhibition [21]: 90%; inhibition [22]: 94%; inhibition [23]: 23%; inhibition [24]: 88%; inhibition [25]: 26%; inhibition [26]: 88%; inhibition [27]: 86%; inhibition [28]: 89%; inhibition [29]: 90%; inhibition [30]: 0%; inhibition [31]: -9% |
